≈ marks a conversion by molar mass, not a printed value. Calls of active or inactive are those of the source. The rule behind the calls is not given here.

One assay relates to Escherichia coli. The assay can be described thus: Antibacterial activity against Escherichia coli ATCC 35218 after 24 hrs by agar diffusion method. Format: functional. In a few lines:
(§1)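 Agar cup diffusion against the listed ATCC strains. Each compound was dissolved at 1 mg/mL in DMF, and 100 μL was placed in each cup. Plates were incubated at 37 C for 24 h, and the inhibition zone diameters were measured in mm.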
(In general: A growth-free zone around the sample is the usual read-out of agar diffusion tests.)

Assay [1] concerns Klebsiella pneumoniae. The assay can be described thus: Antibacterial activity against Klebsiella pneumoniae ATCC 10032 after 24 hrs by agar diffusion method. In kind it is functional, organism-based. In a few lines: as §1
The test system of assay [2] is Pseudomonas aeruginosa. The assay can be described thus: Antibacterial activity against Pseudomonas aeruginosa ATCC 9027 after 24 hrs by agar diffusion method. Format: functional, organism-based. In a few lines: as §1
For assay [3], the system named is Staphylococcus aureus. The assay can be described thus: Antibacterial activity against Staphylococcus aureus ATCC 6538P after 24 hrs by agar diffusion method. Format: functional. The method in brief: as §1
Assay [4] concerns Candida albicans. The assay is described as follows: Antifungal activity against Candida albicans ATCC 2091 after 24 hrs by agar diffusion method. Format: functional. In a few lines:
as §1

Assay [5] relates to Pseudomonas aeruginosa. The assay is described as follows: Antibacterial activity against Pseudomonas aeruginosa ATCC 9027 at 30 ug/disk after 24 hrs by agar diffusion method. The following applies: ATCC 9027, 24 h, read-out: IZ. Format: functional. In a few lines: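 Agar diffusion against P. aeruginosa ATCC 9027, using reference antibiotic disks at 30 μg/disk. Plates incubated at 37 C for 24 h, and the inhibition zone diameter read in mm.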

The test system of assay [6] is Staphylococcus aureus. The assay can be described thus: Antibacterial activity against Staphylococcus aureus ATCC 6538P at 30 ug/disk after 24 hrs by agar diffusion method. In kind it is functional. Conditions: read-out: IZ. The method in brief:
(§2)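 Reference drugs were tested in the same agar diffusion series at the stated loads: chloramphenicol 30 μg/disk, ciprofloxacin 5 μg/disk, erythromycin 15 μg/disk, and clotrimazole 10 mg/mL (100 μL). Plates were read at 37 C for 24 h, and inhibition zones were recorded in mm.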

Assay [7] relates to Klebsiella pneumoniae. The assay can be described thus: Antibacterial activity against Klebsiella pneumoniae ATCC 10032 at 30 ug/disk after 24 hrs by agar diffusion method. Conditions: ATCC 10032, 24 h, read-out: IZ. In kind it is functional. In a few lines:
as §2

The subject of assay [8] is Pseudomonas aeruginosa. The assay is described as follows: microbe, parasite or virus in culture. Conditions: ATCC 9027, 24 h, read-out: IZ.
Assay [9] concerns Candida albicans. The assay is described as follows: Antifungal activity against Candida albicans ATCC 2091 at 10 mg/mL after 24 hrs by agar diffusion method. In kind it is functional. The following applies: ATCC 2091, 24 h, read-out: IZ. In a few lines:
as §2

In a further assay the test system is HeLa. The assay is described as follows: Cytotoxicity against human HeLa cells after 72 hrs by MTT assay. Format: functional, cell-based. The method in brief: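 HeLa cells were plated overnight at 37 C in 5% CO2. Samples were serially diluted 1:4 down the plate, with adriamycin and DMSO as controls. After 72 h, viability was read at 490 nm as MTS reduction to formazan. IC50 (μg/mL) was calculated from the dilution series.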
(In general: Tetrazolium dyes change colour on reduction, which living cells bring about.)

The subject of assay [10] is Staphylococcus aureus. The assay is described as follows: Antibacterial activity against Staphylococcus aureus ATCC 6538P at 15 ug/disk after 24 hrs by agar diffusion method. The following applies: read-out: IZ. Format: functional. In a few lines:
as §2

The subject of assay [11] is Radical scavenging activity. The assay can be described thus: Antioxidant activity assessed as DPPH radical scavenging activity after 30 mins by TLC […] assay. Format: functional. The method in brief: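 TLC autographic DPPH assay. Samples at 1 mg/mL in MeOH were spotted at 6 μg each as 4 mm spots, with vitamin E as the positive control. The plate was sprayed with 0.2% (w/v) DPPH in MeOH, and scavenging spots were read 30 min after spraying.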
(Loss of DPPH colour is used to gauge radical scavenging.)

For the molecule `COc1c(Br)cc(/C=C/C(=O)N[C@H](CCCNC(=N)N)C(=O)O)cc1Br`, the result in the assay on Escherichia coli, in the assay with Klebsiella pneumoniae [1], in the assay with Pseudomonas aeruginosa [2], in the assay with Staphylococcus aureus [3] and in the assay on Candida albicans [4] was inactive.

Turning to `COc1ccc(/C=C/C(=O)N[C@H](CCCNC(=N)N)C(=O)O)cc1Br`, the outcome in the assay with Escherichia coli, with Klebsiella pneumoniae [1], with Pseudomonas aeruginosa [2], with Staphylococcus aureus [3] and in the assay with Candida albicans [4] was inactive.

For the molecule `COC1=C(Br)[C@H](O)[C@@]2(C=C1Br)CC(C(=O)NCCCCNC(=O)C1=NO[C@]3(C=C(Br)C(OC)=C(Br)[C@@H]3O)C1)=NO2` [AEROTHIONIN], the “inhibition zone (IZ)” value in the assay on Staphylococcus aureus [3] stood at 5 mm. The result with Candida albicans [4] was inactive.

For the molecule `O=C(N[C@H](CO)[C@H](O)c1ccc([N+](=O)[O-])cc1)C(Cl)Cl` [CHLORAMPHENICOL], the figures for the zone of inhibition at 30 µg/disc in the assay on Pseudomonas aeruginosa [5], in the assay with Staphylococcus aureus [6] and in the assay on Klebsiella pneumoniae [7] were 7 mm, 9 mm and 10 mm, respectively.

Turning to `O=C(O)c1cn(C2CC2)c2cc(N3CCNCC3)c(F)cc2c1=O` [CIPROFLOXACIN], the zone of inhibition at 5 µg/disc with Pseudomonas aeruginosa [8] came out at 8 mm.

As for `Clc1ccccc1C(c1ccccc1)(c1ccccc1)n1ccnc1` [CLOTRIMAZOLE], the zone of inhibition at 10000 µg/mL with Candida albicans [9] was 28 mm.

In the case of `NC(=O)CC1(O)C=C(Cl)C(=O)C(Cl)=C1` [DICHLOROVERONGIAQUINOL], in the assay with Escherichia coli, the “inhibition zone (IZ)” value amounted to 15 mm. Further, the IC50 (as a rule, the concentration that inhibits the measured activity by half) in the assay on HeLa was 13 µg/mL (≈ 55.1 µM). In the assay on Candida albicans [4], the outcome was inactive.

In the case of `CC[C@H]1OC(=O)[C@H](C)[C@@H](O[C@H]2C[C@@](C)(OC)[C@@H](O)[C@H](C)O2)[C@H](C)[C@@H](O[C@@H]2O[C@H](C)C[C@H](N(C)C)[C@H]2O)[C@](C)(O)C[C@@H](C)C(=O)[C@H](C)[C@@H](O)[C@]1(C)O` [ERYTHROMYCIN], in the assay with Staphylococcus aureus [10], the zone of inhibition at 15 µg/disc is 8 mm.

For the molecule `COC1=C(Br)[C@H](O)[C@@]2(C=C1Br)CC(C(=O)NCCCCNC(=N)N)=NO2` [PUREALDIN L], the “inhibition zone (IZ)” value in the assay on Staphylococcus aureus [3] stood at 5 mm. The result with Candida albicans [4] was inactive.

Turning to `COc1ccc(O)c(CC(N)=O)c1Br` [SUBEREAPHENOL], the “inhibition zone (IZ)” value is given as 18 mm in the assay on Escherichia coli, 10 mm in the assay with Staphylococcus aureus [3] and 20 mm with Candida albicans [4]. This molecule came in with a 50% inhibitory concentration (IC50) in the assay on HeLa of 19 µg/mL (≈ 73.1 µM). For the same molecule, in assay [11], the outcome was Active.

These data come from ChEMBL document CHEMBL1811775, “Brominated arginine-derived alkaloids from the red sea sponge Suberea mollis” (J Nat Prod, 2011).
